≈ marks a conversion by molar mass, not a printed value.

The values below come from ChEMBL document CHEMBL1128288, “7-Azetidinylquinolones as antibacterial agents. 3. Synthesis, properties and structure-activity relationships of the stereoisomers containing a 7-(3-amino-2-methyl-1-azetidinyl) moiety” (J Med Chem, 1995).

What all share (format): functional
In experiment [1] the test system is Bacillus cereus. The experiment can be described thus: In vitro antibacterial activity measured as minimum inhibitory concentration was evaluated on Bacillus cereus ATCC 11778 (Bc). In short, it runs like this:
(§1)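 Serial 2-fold agar dilution in Mueller Hinton medium, run side by side with reference quinolones. Inoculum 10^5 cfu/mL; compound range 0.007–16 µg/mL.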

For experiment [2], the system named is Bacillus subtilis. As to the kind of experiment: In vitro antibacterial activity measured as minimum inhibitory concentration was evaluated on Bacillus subtilis ATCC 6633(Bs). The procedure, abridged:
as §1

Experiment [3] concerns Enterobacter cloacae. As to the kind of experiment: In vitro antibacterial activity measured as minimum inhibitory concentration, was evaluated on Enterobacter cloacae ATCC 23355 (Ecl).
Experiment [4] concerns Klebsiella pneumoniae. The experiment can be described thus: In vitro antibacterial activity measured as minimum inhibitory concentration was evaluated on klebsiella pneumoniae ATCC 10031 (Kp). In short, it runs like this:
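Serial 2-fold agar dilution in Mueller Hinton medium, run side by side with reference quinolones.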

The subject of experiment [5] is Pseudomonas aeruginosa. As to the kind of experiment: In vivo efficacy as ED50 against Pseudomonas aeruginosa HS-116 by oral administration in mice. In short, it runs like this:
(§2)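 Mice, 4 groups of 10, infected intraperitoneally with slightly more than the LD100 of the organism. A single oral dose was given immediately after infection, with four doses (one per group) chosen from in vitro activity. Survival was scored after one week. ED50 (total dose, mg/kg, protecting 50%) was interpolated among group survival rates.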

Experiment [6] relates to Staphylococcus aureus. The experiment can be described thus: In vivo efficacy as ED50 against Staphylococcus aureus HS-93 by oral administration in mice. In short, it runs like this:
as §2

In experiment [7] the test system is Escherichia coli. The experiment can be described thus: In vivo efficacy as ED50 against Escherichia coli HM-42 by oral administration in mice. The procedure, abridged:
as §2

The test system of experiment [8] is Proteus vulgaris. As to the kind of experiment: In vitro antibacterial activity measured as minimum inhibitory concentration was evaluated on proteus vulgaris ATCC 8427 (Pv). The procedure, abridged:
as §1

Experiment [9] concerns Pseudomonas aeruginosa. The experiment can be described thus: In vitro antibacterial activity measured as minimum inhibitory concentration was evaluated on Pseudomonas aeruginosa ATCC 10145 (Pa). In short, it runs like this: as §1
Experiment [10] concerns Staphylococcus aureus. The experiment can be described thus: In vitro antibacterial activity measured as minimum inhibitory concentration was evaluated on Staphylococcus aureus ATCC 25178 (Sa). The procedure, abridged:
as §1

For experiment [11], the system named is Staphylococcus epidermidis. As to the kind of experiment: In vitro antibacterial activity measured as minimum inhibitory concentration was evaluated on Staphylococcus epidermidis ATCC 155-1 (Se). The procedure, abridged:
as §1

In experiment [12] the test system is Enterococcus faecalis. The experiment can be described thus: In vitro antibacterial activity measured as minimum inhibitory concentration was evaluated on Streptococcus faecalis ATCC 10541 (Sf). In short, it runs like this:
as §1

Experiment [13] has as its system Escherichia coli. As to the kind of experiment: In vitro antibacterial activity measured as minimum inhibitory concentration, was evaluated on Escherichia coli ATCC 23559(Ec). In short, it runs like this:
as §1

Experiment [14] concerns Morganella morganii. As to the kind of experiment: In vitro antibacterial activity measured as minimum inhibitory concentration was evaluated on morganella morganii ATCC 8019 (Mm). In short, it runs like this:
as §1

Setting [15] is: Bacillus cereus, ATCC 11778, read-out: MIC.
Setting [16] is: Bacillus subtilis, ATCC 6633, read-out: MIC.
[17] abbreviates: Enterobacter cloacae, ATCC 23355, read-out: MIC.
The mark [18] stands for this setting: Klebsiella pneumoniae, ATCC 10031, read-out: MIC.
[19] abbreviates: Pseudomonas aeruginosa, po, read-out: ED50.
The mark [20] stands for this setting: Staphylococcus aureus, po, read-out: ED50.
Setting [21] is: Escherichia coli, po, read-out: ED50.
[22] abbreviates: Proteus vulgaris, ATCC 8427, read-out: MIC.
Where [23] appears, read: Pseudomonas aeruginosa, ATCC 10145, read-out: MIC.
Setting [24] is: Staphylococcus aureus, ATCC 25178, read-out: MIC.
The mark [25] stands for this setting: Staphylococcus epidermidis, ATCC 155-1, read-out: MIC.
Setting [26] is: Enterococcus faecalis, ATCC 10541, read-out: MIC.
Where [27] appears, read: Escherichia coli, ATCC 23559, read-out: MIC.
The mark [28] stands for this setting: Morganella morganii, ATCC 8019, read-out: MIC.

Regarding `C[C@@H]1[C@H](N)CN1c1c(F)cc2c(=O)c(C(=O)O)cn(C3CC3)c2c1F` (stereo in doubt; 23c), the MIC (as a rule, the least concentration at which growth counts as inhibited) in experiment [1] turned out to be 0.06 µg/mL (≈ 0.172 µM); in experiment [2] it was 0.03 µg/mL (≈ 0.0859 µM); in [3], 0.03 µg/mL (≈ 0.0859 µM); in experiment [4], 0.03 µg/mL (≈ 0.0859 µM); in experiment [8], 0.12 µg/mL (≈ 0.344 µM); in experiment [9], 0.5 µg/mL (≈ 1.43 µM). Further, the MIC in experiment [10] is 0.06 µg/mL (≈ 0.172 µM); in [11], 0.12 µg/mL (≈ 0.344 µM); in experiment [12], 0.5 µg/mL (≈ 1.43 µM); in [13], 0.03 µg/mL (≈ 0.0859 µM); in experiment [14], 0.06 µg/mL (≈ 0.172 µM). Moreover, the median effective dose (ED50) (in general, the dose that gives a 50% effect, or the effect in half of the subjects) is 117 mg/kg in [5], 5.4 mg/kg in experiment [6] and 6.1 mg/kg in experiment [7].

Take `C[C@@H]1[C@@H](N)CN1c1c(F)cc2c(=O)c(C(=O)O)cn(-c3ccc(F)cc3F)c2c1F`: the minimum inhibitory concentration (MIC) in [1] (setting [15]) came to 0.12 µg/mL (≈ 0.285 µM); in [2] (setting [16]), 0.06 µg/mL (≈ 0.142 µM); in experiment [3] (setting [17]), 0.06 µg/mL (≈ 0.142 µM); in experiment [4] (setting [18]), 0.06 µg/mL (≈ 0.142 µM); in experiment [8] (setting [22]), 0.5 µg/mL (≈ 1.19 µM); in experiment [9] (setting [23]) it was 0.5 µg/mL (≈ 1.19 µM). Besides, the minimal inhibitory concentration (MIC) was determined as 0.12 µg/mL (≈ 0.285 µM) in experiment [10] (setting [24]); 0.12 µg/mL (≈ 0.285 µM) in experiment [11] (setting [25]); 1 µg/mL (≈ 2.37 µM) in experiment [12] (setting [26]); 0.06 µg/mL (≈ 0.142 µM) in experiment [13] (setting [27]); 0.25 µg/mL (≈ 0.593 µM) in experiment [14] (setting [28]). The ED50 amounted to 98 mg/kg in experiment [5] (setting [19]), 11.2 mg/kg in [6] (setting [20]) and 3 mg/kg in [7] (setting [21]).

As for `C[C@@H]1[C@H](N)CN1c1c(F)cc2c(=O)c(C(=O)O)cn(C3CC3)c2c1F` (stereo in doubt; 23), the MIC was 0.12 µg/mL (≈ 0.344 µM) in experiment [1] (setting [15]); 0.06 µg/mL (≈ 0.172 µM) in experiment [2] (setting [16]); 0.06 µg/mL (≈ 0.172 µM) in experiment [3] (setting [17]); 0.12 µg/mL (≈ 0.344 µM) in [4]; 0.25 µg/mL (≈ 0.716 µM) in experiment [8]; 1 µg/mL (≈ 2.86 µM) in experiment [9] (setting [23]). The minimum inhibitory concentration (MIC) in experiment [10] (setting [24]) came out at 0.12 µg/mL (≈ 0.344 µM); in experiment [11] (setting [25]) it was 0.12 µg/mL (≈ 0.344 µM); in experiment [12] (setting [26]) it was 1 µg/mL (≈ 2.86 µM); in experiment [13] (setting [27]) it was 0.06 µg/mL (≈ 0.172 µM); in experiment [14] (setting [28]) it was 0.12 µg/mL (≈ 0.344 µM). Further, the ED50 in [5] (setting [19]) came out at 123 mg/kg; in experiment [6] it was 18.6 mg/kg; in [7] (setting [21]), 6.2 mg/kg.

As to `CC1C(N)CN1c1c(F)cc2c(=O)c(C(=O)O)cn(C3CC3)c2c1Cl` (stereo not drawn), the MIC in [1] (setting [15]) was determined as 0.03 µg/mL (≈ 0.082 µM); in experiment [2] (setting [16]), 0.03 µg/mL (≈ 0.082 µM); in [3] (setting [17]), 0.03 µg/mL (≈ 0.082 µM); in [4] (setting [18]) it was 0.015 µg/mL (≈ 0.041 µM); in [8] (setting [22]) it was 0.03 µg/mL (≈ 0.082 µM); in [10] (setting [24]), 0.03 µg/mL (≈ 0.082 µM). In addition, the MIC in [11] (setting [25]) came to 0.03 µg/mL (≈ 0.082 µM); in [12] (setting [26]) it was 0.06 µg/mL (≈ 0.164 µM); in [13] (setting [27]), 0.015 µg/mL (≈ 0.041 µM); in experiment [14] (setting [28]) it was 0.03 µg/mL (≈ 0.082 µM). The 50% effective dose (ED50) in experiment [5] (setting [19]) came out at 38 mg/kg; in [6] (setting [20]), 9.6 mg/kg; in experiment [7] (setting [21]), 2.8 mg/kg.

With `C[C@@H]1[C@@H](N)CN1c1c(F)cc2c(=O)c(C(=O)O)cn(C3CC3)c2c1F` (stereo in doubt; 22), the MIC was 0.06 µg/mL (≈ 0.172 µM) in experiment [1]; 0.03 µg/mL (≈ 0.0859 µM) in experiment [2]; 0.03 µg/mL (≈ 0.0859 µM) in [3]; 0.03 µg/mL (≈ 0.0859 µM) in experiment [4]; 0.06 µg/mL (≈ 0.172 µM) in [8]; 0.25 µg/mL (≈ 0.716 µM) in experiment [9]. Also, the MIC in [10] came to 0.06 µg/mL (≈ 0.172 µM); in experiment [11] it was 0.06 µg/mL (≈ 0.172 µM); in experiment [12] it was 0.25 µg/mL (≈ 0.716 µM); in [13] it was 0.015 µg/mL (≈ 0.0429 µM); in experiment [14] it was 0.03 µg/mL (≈ 0.0859 µM). Also, the 50% effective dose (ED50) in experiment [5] was 22 mg/kg; in experiment [6], 9 mg/kg; in experiment [7], 2 mg/kg.

Take `CC1C(N)CN1c1cc2c(cc1F)c(=O)c(C(=O)O)cn2C1CC1` (stereo not drawn): the minimum inhibitory concentration (MIC) was found to be 0.06 µg/mL (≈ 0.181 µM) in experiment [1] (setting [15]); 0.03 µg/mL (≈ 0.0905 µM) in experiment [2] (setting [16]); 0.03 µg/mL (≈ 0.0905 µM) in experiment [3] (setting [17]); 0.03 µg/mL (≈ 0.0905 µM) in experiment [4] (setting [18]); 0.06 µg/mL (≈ 0.181 µM) in experiment [8] (setting [22]); 0.015 µg/mL (≈ 0.0453 µM) in experiment [13] (setting [27]). For the same molecule, in [14] (setting [28]), the MIC came to 0.03 µg/mL (≈ 0.0905 µM). The values for the ED50 in experiment [5] (setting [19]), in experiment [6] (setting [20]) and in [7] (setting [21]) were 108 mg/kg, 22.3 mg/kg and 3.5 mg/kg, respectively.

Consider `CC1C(N)CN1c1c(F)cc2c(=O)c(C(=O)O)cn(-c3ccc(F)cc3F)c2c1F` (stereo not drawn), for which the MIC in experiment [1] (setting [15]) was 0.12 µg/mL (≈ 0.285 µM); in experiment [2] (setting [16]) it was 0.06 µg/mL (≈ 0.142 µM); in [3] (setting [17]), 0.06 µg/mL (≈ 0.142 µM); in experiment [4] (setting [18]), 0.06 µg/mL (≈ 0.142 µM); in experiment [8] (setting [22]), 0.5 µg/mL (≈ 1.19 µM); in [9] (setting [23]), 1 µg/mL (≈ 2.37 µM). In addition, the MIC came out at 0.12 µg/mL (≈ 0.285 µM) in experiment [10] (setting [24]); 0.12 µg/mL (≈ 0.285 µM) in [11] (setting [25]); 1 µg/mL (≈ 2.37 µM) in [12] (setting [26]); 0.06 µg/mL (≈ 0.142 µM) in [13] (setting [27]); 0.12 µg/mL (≈ 0.285 µM) in experiment [14] (setting [28]). In addition, the figures for the ED50 in experiment [5] (setting [19]), in experiment [6] (setting [20]) and in [7] (setting [21]) were 61 mg/kg, 10 mg/kg and 2.3 mg/kg, respectively.
